# System: Trypanosoma cruzi
# Test: Antiparasitic activity against Trypanosoma cruzei Y blood stream trypomastigotes
# Assay type: functional, organism-based
# Outline: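 Mouse infected blood diluted with healthy mouse blood and fetal bovine serum to about 106 trypomastigotes/mL; compounds from DMSO stocks added at final 10, 100, 250, 500 and 1000 µg/mL. Incubated 4 °C, 24 h with constant shaking; untreated and crystal violet-treated controls; triplicate. Trypomastigotes counted, % lysis versus untreated; IC50 taken as 50% activity concentration.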
row,Compound,IC50 [µg/mL]
1,Cc1nn(-c2ccccc2)c2nc(-c3ccc([N+](=O)[O-])cc3)cc(C(=O)NN)c12,533
2,COc1ccc(-c2cc(C(=O)N/N=C\c3ccc(O)cc3)c3c(C)nn(-c4ccccc4)c3n2)cc1,332
3,Cc1nn(-c2ccccc2)c2nc(-c3ccc(Cl)cc3)cc(C(=O)N/N=C\c3ccc([N+](=O)[O-])cc3)c12,108
4,Cc1nn(-c2ccccc2)c2nc(-c3ccc(Cl)cc3)cc(C(=O)NN)c12,211
5,Cc1nn(-c2ccccc2)c2nc(-c3ccc(C#N)cc3)cc(C(=O)NN)c12,341
6,COc1ccc(-c2cc(C(=O)N/N=C\c3ccc([N+](=O)[O-])cc3)c3c(C)nn(-c4ccccc4)c3n2)cc1,> 1500
7,Cc1nn(-c2ccccc2)c2nc(-c3ccc(C#N)cc3)cc(C(=O)N/N=C\c3ccc(F)cc3)c12,378
8,CCOc1ccc(-c2cc(C(=O)N/N=C\c3ccc(F)cc3)c3c(C)nn(-c4ccccc4)c3n2)cc1,39.3
9,CCOc1ccc(-c2cc(C(=O)N/N=C\c3ccc(O)cc3)c3c(C)nn(-c4ccccc4)c3n2)cc1,170
10,CCOc1ccc(-c2cc(C(=O)N/N=C\c3ccc([N+](=O)[O-])cc3)c3c(C)nn(-c4ccccc4)c3n2)cc1,1180
11,CCOc1ccc(-c2cc(C(=O)NN)c3c(C)nn(-c4ccccc4)c3n2)cc1,439
12,Cc1nn(-c2ccccc2)c2nc(-c3ccc(C#N)cc3)cc(C(=O)N/N=C\c3ccc([N+](=O)[O-])cc3)c12,37.3
13,COc1ccc(-c2cc(C(=O)NN)c3c(C)nn(-c4ccccc4)c3n2)cc1,781

# Results, then the compound that gave them:
row,IC50 [µg/mL],Compound
1,782,Cc1nn(-c2ccccc2)c2nc(-c3ccccc3)cc(C(=O)NN)c12
2,1.9,Cc1nn(-c2ccccc2)c2nc(-c3ccccc3)cc(C(=O)N/N=C\c3ccc(O)cc3)c12
3,88.9,Cc1nn(-c2ccccc2)c2nc(-c3ccccc3)cc(C(=O)N/N=C\c3ccc(F)cc3)c12
4,71.8,Cc1nn(-c2ccccc2)c2nc(-c3ccc(Cl)cc3)cc(C(=O)N/N=C\c3ccc(O)cc3)c12
5,197,Cc1nn(-c2ccccc2)c2nc(-c3ccc(Cl)cc3)cc(C(=O)N/N=C\c3ccc(F)cc3)c12
6,260,Cc1nn(-c2ccccc2)c2nc(-c3ccc(C#N)cc3)cc(C(=O)N/N=C\c3ccc(O)cc3)c12
7,1460,COc1ccc(-c2cc(C(=O)N/N=C\c3ccc(F)cc3)c3c(C)nn(-c4ccccc4)c3n2)cc1
8,95.3,Cc1nn(-c2ccccc2)c2nc(-c3ccccc3)cc(C(=O)N/N=C\c3ccc([N+](=O)[O-])cc3)c12
9,205,Cc1nn(-c2ccccc2)c2nc(-c3ccccc3)cc(C(=O)N/N=C\c3ccccc3)c12

# Source: ChEMBL document CHEMBL1144515, “Synthesis, in vitro evaluation, and SAR studies of a potential antichagasic 1H-pyrazolo[3,4-b]pyridine series” (Bioorg Med Chem, 2007)
